Assay results published in ChEMBL document CHEMBL4382197, “Discovery of QCA570 as an Exceptionally Potent and Efficacious Proteolysis Targeting Chimera (PROTAC) Degrader of the Bromodomain and Extra-Terminal (BET) Proteins Capable of Inducing Complete and Durable Tumor Regression” (J Med Chem, 2018).
Active and inactive are the calls of the source. The rule behind the calls is not given here.

Experiments:
[1] = target: T1, Protein cereblon/Bromodomain-containing protein 4/Cullin-4A (Homo sapiens) (UniProt O60885+Q96SW2+Q13619); test: Protac activity at cereblon/cullin 4A/BRD4 in human MV4-11 cells assessed as BRD4 degradation at 10 pM after 3 hrs by Western blot analysis; assay type: cell-based
[2] = target: T2, Protein cereblon/Bromodomain-containing protein 2/Cullin-4A (Homo sapiens) (UniProt P25440+Q96SW2+Q13619); test: Protac activity at cereblon/cullin 4A/BRD2 in human MV4-11 cells assessed as BRD2 degradation at 30 to 100 pM after 3 hrs by Western blot analysis; assay type: cell-based
[3] = target: T2, Protein cereblon/Bromodomain-containing protein 2/Cullin-4A (Homo sapiens); test: Protac activity at cereblon/cullin 4A/BRD2 in human RS4:11 cells assessed as BRD2 degradation at 0.5 nM after 3 hrs by Western blot analysis; assay type: cell-based
[4] = target: T3, Protein cereblon/Bromodomain-containing protein 3/Cullin-4A (Homo sapiens) (UniProt Q15059+Q96SW2+Q13619); test: Protac activity at cereblon/cullin 4A/BRD3 in human RS4:11 cells assessed as BRD3 degradation at 0.5 nM after 3 hrs by Western blot analysis; assay type: cell-based
[5] = target: T2, Protein cereblon/Bromodomain-containing protein 2/Cullin-4A (Homo sapiens); test: Protac activity at cereblon/cullin 4A/BRD2 in human RS4:11 cells assessed as BRD2 degradation at 0.5 nM after 3 hrs in presence of lenalidomide by Western blot analysis; assay type: cell-based
Outline: (§1)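 RS4;11 cells were pre-treated for 2 h with DMSO, lenalidomide (10 μM), MLN4924 (1 μM) or MG-132 (20 μM). The degrader was then added at 0.5 nM for 3 h. Lysates were immunoblotted for BRD2, BRD3 and BRD4, with GAPDH as loading control.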

[6] = target: T3, Protein cereblon/Bromodomain-containing protein 3/Cullin-4A (Homo sapiens); test: Protac activity at cereblon/cullin 4A/BRD3 in human RS4:11 cells assessed as BRD3 degradation at 0.5 nM after 3 hrs in presence of lenalidomide by Western blot analysis; assay type: cell-based; outline: as §1
[7] = target: T1, Protein cereblon/Bromodomain-containing protein 4/Cullin-4A (Homo sapiens); test: Protac activity at cereblon/cullin 4A/BRD4 in human RS4:11 cells assessed as BRD4 degradation at 0.5 nM after 3 hrs in presence of neddylation inhibitor MLN4924 by Western blot analysis; assay type: cell-based; outline: as §1
[8] = target: T1, Protein cereblon/Bromodomain-containing protein 4/Cullin-4A (Homo sapiens); test: Protac activity at cereblon/cullin 4A/BRD4 in human RS4:11 cells assessed as BRD4 degradation at 0.5 nM after 3 hrs in presence of proteasome inhibitor MG132 by Western blot analysis; assay type: cell-based; outline: as §1
[9] = target: Protein cereblon/Eukaryotic peptide chain release factor GTP-binding subunit ERF3A/Cullin-4A (Homo sapiens) (UniProt Q96SW2+Q13619+P15170); test: Induction of Cereblon/Cullin 4A-mediated-GSPT1 degradation in human MV4-11 cells at 0.01 to 10 nM after 3 hrs by Western blot analysis; assay type: cell-based
MV4-11 [10] = test: Induction of apoptosis in human MV4-11 cells after 24 to 48 hrs by Annexin V/propidium iodine-double staining-based flow cytometry; assay type: functional, cell-based
Outline: (§2)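 Leukemia cells were treated for 24 h or 48 h at the indicated concentrations. They were then collected, washed in cold PBS and stained with Annexin V and propidium iodide. Apoptotic fraction was measured by flow cytometry.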

MOLM-13 = test: Induction of apoptosis in human MOLM13 cells after 24 hrs by Annexin V/propidium iodine-double staining-based flow cytometry; assay type: functional, cell-based; outline: as §2
RS4-11 [11] = test: Induction of apoptosis in human RS4:11 cells after 24 to 48 hrs by Annexin V/propidium iodine-double staining-based flow cytometry; assay type: functional, cell-based; outline: as §2
RS4-11 [12] = test: Induction apoptosis in human RS4:11 cells assessed as caspase-3 activation at 0.3 nM after 24 hrs by Western blot analysis; assay type: functional, cell-based
Outline: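 Cells (1.5–2×10^6/well) were treated for 24 h, washed in cold PBS and lysed in RIPA with protease inhibitors. 20 µg lysate was run on 4–20% or 4–12% gels and transferred to PVDF. Blots were probed for cleaved PARP and cleaved caspase 3, with GAPDH as loading control. Detection by ECL.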

Mus musculus [13] = test: In vivo Protac activity at cereblon/cullin/BRD3 in tumor of human RS4:11 cells xenografted in SCID mouse assessed as reduction in BRD3 protein expression at 1 to 5 mg/kg, iv administered as single dose and measured at 1 to 6 hrs post dose by Western blot analysis; assay type: functional, organism-based
Outline: (§3)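 SCID mice bearing subcutaneous RS4;11 tumors were given a single intravenous dose of 1 or 5 mg/kg. Tumors were harvested at 1, 6 and 24 h, two mice per time point. Tissue was ground in liquid nitrogen and lysed in CST buffer with protease inhibitors. 20 µg lysate per lane was probed for BRD2, BRD3, BRD4, c-Myc and cleaved PARP, with GAPDH as loading control.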

Mus musculus [14] = test: In vivo Protac activity at cereblon/cullin/BRD4 in tumor of human RS4:11 cells xenografted in SCID mouse assessed as reduction in BRD4 protein expression at 1 to 5 mg/kg, iv administered as single dose and measured at 1 to 6 hrs post dose by Western blot analysis; assay type: functional, organism-based; outline: as §3
Mus musculus [15] = test: In vivo Protac activity at cereblon/cullin/BET in tumor of human RS4:11 cells xenografted in SCID mouse assessed as reduction in cMyc protein expression at 1 to 5 mg/kg, iv administered as single dose and measured at 1 to 24 hrs post dose by Western blot analysis; assay type: functional, organism-based; outline: as §3
[16] = Drug uptake in kidney of SCID mouse xenografted with human RS4:11 cells at 5 mg/kg, iv measured at 6 hrs by LC-MS/MS analysis; assay type: ADME, organism-based; conditions: in vivo, BLD = below limit of detection
Outline: (§4)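 Female SCID mice with RS4;11 tumors received a single 5 mg/kg intravenous dose in 20% PCP/80% PBS. Plasma (heparin) and tissues were taken at 1, 3 and 6 h, one mouse per time point in duplicate. Plasma was precipitated with acetonitrile containing internal standard. Tissues were homogenized 5:1 in 20% acetonitrile. Quantified by LC-MS/MS against spiked plasma standards (2–2000 ng/mL); values in ng/ml or ng/g.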

[17] = Drug uptake in intestine of SCID mouse xenografted with human RS4:11 cells at 5 mg/kg, iv measured at 6 hrs by LC-MS/MS analysis; assay type: ADME, organism-based; conditions: in vivo, BLD = below limit of detection; outline: as §4
RS4-11 [18] = test: Antitumor activity against human RS4:11 cells xenografted in SCID mouse assessed tumor regression at 1 to 5 mg/kg, iv administered 3 times per week for 3 weeks; assay type: functional, organism-based
Outline: (§5)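 RS4;11 xenografts: 5×10^6 cells in 50% Matrigel injected subcutaneously on the dorsal side of SCID mice, one tumor per mouse. Randomized to treatment or vehicle at ~100 mm3. Intravenous dosing on several schedules, including 3 times per week for 3 weeks and weekly. Volume = L × W2/2; body weight tracked.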

RS4-11 [19] = test: Antitumor activity against human RS4:11 cells xenografted in SCID mouse assessed tumor growth inhibition at 5 mg/kg, iv administered weekly; assay type: functional, organism-based; outline: as §5
MV4-11 [20] = test: Antitumor activity against human MV4-11 cells xenografted in SCID mouse assessed tumor regression at 5 mg/kg, iv administered 3 times per week for 2 weeks; assay type: functional, organism-based
Outline: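 MV4;11 xenografts: 5×10^6 cells in 50% Matrigel injected subcutaneously on the dorsal side of SCID mice, one tumor per mouse. Mice randomized at ~100 mm3. Dosed intravenously three times a week for two weeks. Tumor volume = L × W2/2; body weight monitored.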

RS4-11 [21] = test: Antitumor activity against human RS4:11 cells xenografted in SCID mouse assessed as induction of apoptosis by measuring PARP cleavage at 1 to 5 mg/kg, iv administered as single dose and measured at 1 to 24 hrs post dose by Western blot analysis; assay type: functional, organism-based; outline: as §3

T2 sequence (P25440 whole entry, looked up): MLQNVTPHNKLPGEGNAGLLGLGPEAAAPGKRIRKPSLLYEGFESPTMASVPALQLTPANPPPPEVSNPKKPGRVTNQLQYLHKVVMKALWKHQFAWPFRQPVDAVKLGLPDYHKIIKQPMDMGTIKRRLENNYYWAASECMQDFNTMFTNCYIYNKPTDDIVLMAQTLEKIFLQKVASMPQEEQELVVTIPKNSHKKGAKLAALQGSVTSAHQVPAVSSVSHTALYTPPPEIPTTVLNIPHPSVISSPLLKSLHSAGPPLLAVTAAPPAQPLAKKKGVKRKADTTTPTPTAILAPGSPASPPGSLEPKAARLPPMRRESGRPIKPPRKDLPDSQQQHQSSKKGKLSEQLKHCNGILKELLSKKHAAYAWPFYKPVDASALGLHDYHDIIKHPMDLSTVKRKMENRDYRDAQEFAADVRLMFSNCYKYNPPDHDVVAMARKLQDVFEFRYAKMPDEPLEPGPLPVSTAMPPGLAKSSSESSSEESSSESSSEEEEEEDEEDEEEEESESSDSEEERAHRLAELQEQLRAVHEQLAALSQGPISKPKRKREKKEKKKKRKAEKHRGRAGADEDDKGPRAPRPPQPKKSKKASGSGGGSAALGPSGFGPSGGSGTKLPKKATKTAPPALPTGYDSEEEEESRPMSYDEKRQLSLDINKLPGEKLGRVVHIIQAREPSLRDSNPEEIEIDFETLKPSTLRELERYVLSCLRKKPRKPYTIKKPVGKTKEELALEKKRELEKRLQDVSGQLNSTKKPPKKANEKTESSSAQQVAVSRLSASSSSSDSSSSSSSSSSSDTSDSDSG
T2 sequence (Q13619 whole entry, looked up): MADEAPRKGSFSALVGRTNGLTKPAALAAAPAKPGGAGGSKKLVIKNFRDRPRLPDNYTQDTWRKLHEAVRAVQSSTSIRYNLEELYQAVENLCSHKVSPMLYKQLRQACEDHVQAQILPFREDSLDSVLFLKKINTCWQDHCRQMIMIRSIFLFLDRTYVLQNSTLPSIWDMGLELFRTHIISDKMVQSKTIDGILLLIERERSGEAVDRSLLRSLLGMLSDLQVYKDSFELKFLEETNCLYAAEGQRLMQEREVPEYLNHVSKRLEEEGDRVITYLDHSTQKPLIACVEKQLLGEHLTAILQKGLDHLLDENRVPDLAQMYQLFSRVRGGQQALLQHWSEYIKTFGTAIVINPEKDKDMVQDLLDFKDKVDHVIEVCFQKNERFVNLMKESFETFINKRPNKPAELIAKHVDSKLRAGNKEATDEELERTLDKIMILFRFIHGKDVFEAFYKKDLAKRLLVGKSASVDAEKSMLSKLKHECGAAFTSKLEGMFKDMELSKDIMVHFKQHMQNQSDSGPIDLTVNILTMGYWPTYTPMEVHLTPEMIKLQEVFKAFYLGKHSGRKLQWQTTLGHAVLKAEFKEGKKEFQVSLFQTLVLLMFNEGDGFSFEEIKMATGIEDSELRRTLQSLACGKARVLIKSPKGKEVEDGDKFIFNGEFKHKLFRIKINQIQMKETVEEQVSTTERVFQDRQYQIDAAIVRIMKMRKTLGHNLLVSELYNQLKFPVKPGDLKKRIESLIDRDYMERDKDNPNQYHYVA
T2 sequence (Q96SW2 whole entry, looked up): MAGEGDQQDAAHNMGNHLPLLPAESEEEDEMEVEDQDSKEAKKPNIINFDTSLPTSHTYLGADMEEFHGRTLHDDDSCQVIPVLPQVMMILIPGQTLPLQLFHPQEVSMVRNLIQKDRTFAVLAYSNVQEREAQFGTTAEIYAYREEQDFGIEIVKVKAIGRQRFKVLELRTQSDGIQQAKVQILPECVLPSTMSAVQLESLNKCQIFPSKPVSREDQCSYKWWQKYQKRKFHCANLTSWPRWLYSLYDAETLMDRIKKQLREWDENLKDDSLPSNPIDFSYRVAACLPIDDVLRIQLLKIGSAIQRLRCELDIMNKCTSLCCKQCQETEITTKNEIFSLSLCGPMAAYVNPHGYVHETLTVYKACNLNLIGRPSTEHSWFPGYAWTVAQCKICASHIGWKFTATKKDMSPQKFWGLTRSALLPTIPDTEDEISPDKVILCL
T3 sequence (Q13619 whole entry, looked up): as the sequence (Q13619 whole entry, looked up) above
T3 sequence (Q15059 whole entry, looked up): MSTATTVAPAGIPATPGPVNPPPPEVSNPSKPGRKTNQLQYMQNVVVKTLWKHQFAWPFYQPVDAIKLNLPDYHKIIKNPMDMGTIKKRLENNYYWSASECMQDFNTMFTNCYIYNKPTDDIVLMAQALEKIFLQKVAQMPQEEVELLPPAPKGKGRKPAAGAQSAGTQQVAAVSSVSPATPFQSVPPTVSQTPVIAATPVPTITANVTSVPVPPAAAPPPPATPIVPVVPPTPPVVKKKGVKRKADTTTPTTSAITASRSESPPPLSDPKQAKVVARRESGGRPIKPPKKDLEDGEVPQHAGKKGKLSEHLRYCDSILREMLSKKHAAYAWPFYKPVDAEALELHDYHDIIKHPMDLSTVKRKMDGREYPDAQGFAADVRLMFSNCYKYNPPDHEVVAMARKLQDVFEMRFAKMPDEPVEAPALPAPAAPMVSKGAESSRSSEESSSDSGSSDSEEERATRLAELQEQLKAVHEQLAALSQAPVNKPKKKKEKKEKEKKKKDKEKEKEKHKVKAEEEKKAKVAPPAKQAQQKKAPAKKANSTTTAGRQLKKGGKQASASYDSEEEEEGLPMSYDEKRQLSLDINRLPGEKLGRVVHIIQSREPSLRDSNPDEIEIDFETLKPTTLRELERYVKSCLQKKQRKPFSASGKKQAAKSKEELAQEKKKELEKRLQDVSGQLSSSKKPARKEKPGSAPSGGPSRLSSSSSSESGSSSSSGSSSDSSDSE
T3 sequence (Q96SW2 whole entry, looked up): as the sequence (Q96SW2 whole entry, looked up) above
Chain of Protein cereblon/Eukaryotic peptide chain release factor GTP-binding subunit ERF3A/Cullin-4A (Homo sapiens) (P15170 whole entry, looked up): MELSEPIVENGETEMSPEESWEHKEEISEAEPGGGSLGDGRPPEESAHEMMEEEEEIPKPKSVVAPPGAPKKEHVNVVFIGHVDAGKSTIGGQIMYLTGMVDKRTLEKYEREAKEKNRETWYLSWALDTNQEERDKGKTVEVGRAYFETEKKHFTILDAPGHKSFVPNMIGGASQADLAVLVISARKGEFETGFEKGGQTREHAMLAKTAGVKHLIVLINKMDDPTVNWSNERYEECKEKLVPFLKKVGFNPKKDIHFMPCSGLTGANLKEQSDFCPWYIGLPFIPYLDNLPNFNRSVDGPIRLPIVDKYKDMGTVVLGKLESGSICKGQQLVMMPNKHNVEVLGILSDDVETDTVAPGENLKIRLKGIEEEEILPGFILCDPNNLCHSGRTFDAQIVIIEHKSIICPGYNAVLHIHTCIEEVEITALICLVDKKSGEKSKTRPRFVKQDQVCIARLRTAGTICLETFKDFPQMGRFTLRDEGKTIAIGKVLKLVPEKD
Chain of Protein cereblon/Eukaryotic peptide chain release factor GTP-binding subunit ERF3A/Cullin-4A (Homo sapiens) (Q13619 whole entry, looked up): as the sequence (Q13619 whole entry, looked up) above
Chain of Protein cereblon/Eukaryotic peptide chain release factor GTP-binding subunit ERF3A/Cullin-4A (Homo sapiens) (Q96SW2 whole entry, looked up): as the sequence (Q96SW2 whole entry, looked up) above

Activity [1]: Active
Activity [2]: Active
Activity [3]: Active
Activity [4]: Active
Activity [5]: inactive
Activity [6]: inactive
Activity [7]: inactive
Activity [8]: inactive
Activity [9]: inactive
Drug uptake [16]: Bld
Drug uptake [17]: Bld
Compound: Cc1nnc2n1Cc1sc(C#Cc3cnn(CCCC#Cc4cccc5c4CN(C4CCC(=O)NC4=O)C5=O)c3)c(Cc3ccccc3)c1OC2 (configuration not stated)
Activity (MV4-11 [10]): Dose-dependent effect
Activity (MOLM-13): Dose-dependent effect
Activity (RS4-11 [11]): Dose-dependent effect
Activity (RS4-11 [12]): inactive
Activity (Mus musculus [13]): Active
Activity (Mus musculus [14]): Active
Activity (Mus musculus [15]): Active
Activity (RS4-11 [18]): Active
TGI (RS4-11 [19]): Active
Activity (MV4-11 [20]): Active
Activity (RS4-11 [21]): Active
